{"source": "ChEMBL document CHEMBL4732054", "about": "“Extension of furopyrimidine nucleosides with 5-alkynyl substituent: Synthesis, high fluorescence, and antiviral effect in the absence of free ribose hydroxyl groups” (Eur J Med Chem, 2021)", "key": {"[1]": {"tested_on": "HEL", "test": "Cytotoxicity against human HEL cells assessed as reduction in cell growth incubated for 3 days by coulter counter method", "type": "cell-based", "details": "72 h, time 3 day", "method_in_brief": "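HEL cells were seeded at 5 × 10^3 cells/well and allowed to grow for 24 h. Medium containing varying compound concentrations was then added, and cells were incubated 3 days at 37 °C. Cell number was counted with a Coulter counter.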"}, "[2]": {"test": "Cytotoxicity against human HEL cells assessed as concentration required to cause visible alteration in cell morphology incubated for 3 days by coulter counter method", "type": "cell-based", "details": "time 3 day", "method_in_brief": "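MCC scored by microscopy in confluent HEL cell cultures as the lowest compound concentration that causes a visible change in cell morphology.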"}, "[3]": {"tested_on": "Human alphaherpesvirus 3", "test": "Antiviral activity against thymidine kinase deficient Varicella zoster virus 07-1 infected in human HEL cells assessed as reduction in virus-induced cytopathogenic effect measured after 3 days coulter counter method", "type": "functional, organism-based", "details": "Human alphaherpesvirus 3, 07-1, HEL, 72 h"}, "[4]": {"tested_on": "Human alphaherpesvirus 3", "test": "Antiviral activity against thymidine kinase positive Varicella zoster virus OKA infected in human HEL cells assessed as reduction in virus-induced cytopathogenic effect measured after 3 days coulter counter method", "type": "functional, organism-based", "details": "Human alphaherpesvirus 3, OKA, 72 h"}, "[5]": {"test": "Selectivity index, ratio of CC50 for human HEL cells to EC50 for thymidine kinase positive Varicella zoster virus OKA infected in human HEL cells", "type": "toxicity, cell-based", "details": "read-out: Ratio CC50/EC50", "method_in_brief": "(§1)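 VZV plaque reduction in confluent HEL cells: 20 PFU input, 1–2 h adsorption, then unbound virus removed and cells given varying compound concentrations in duplicate. EC50 is the concentration halving plaque number. […] SI = CC50/EC50.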"}, "[6]": {"test": "Selectivity ratio of EC50 for thymidine kinase deficient Varicella zoster virus 07-1 infected in human HEL cells to EC50 for thymidine kinase positive Varicella zoster virus OKA infected in human HEL cells", "type": "functional"}, "[7]": {"test": "Selectivity index, ratio of CC50 for human HEL cells to EC50 for thymidine kinase deficient Varicella zoster virus 07-1 infected in human HEL cells", "type": "toxicity, cell-based", "details": "read-out: Ratio CC50/EC50", "method_in_brief": "as §1"}}}
{"smiles": "O=c1[nH]c(=O)n([C@H]2C[C@H](O)[C@@H](CO)O2)cc1/C=C/Br", "note": "[BRIVUDINE]", "values": [{"measurement": "CC50", "setting": "[1]", "result": "> 300", "unit": "µM"}, {"measurement": "MCC at 72 h", "setting": "[2]", "result": "> 300", "unit": "µM"}, {"measurement": "EC50", "setting": "[3]", "result": 12, "unit": "µM"}]}
{"smiles": "CC(=O)OC[C@H]1O[C@@H](n2cc3c(C#CCCCCn4c5ccccc5c5ccccc54)c(-c4ccc(C)cc4)oc3nc2=O)C[C@@H]1OC(C)=O", "values": [{"measurement": "CC50", "setting": "[1]", "result": 6.22, "unit": "µM"}, {"measurement": "MCC at 72 h", "setting": "[2]", "result": 100, "unit": "µM"}, {"measurement": "EC50", "setting": "[3]", "result": 13.2, "unit": "µM"}, {"measurement": "EC50", "setting": "[4]", "result": 7.23, "unit": "µM"}, {"measurement": "selectivity ratio", "setting": "[5]", "result": "≤ 1"}]}
{"smiles": "COCC#Cc1c(-c2ccc(C)cc2)oc2nc(=O)n([C@H]3C[C@H](OC(C)=O)[C@@H](COC(C)=O)O3)cc12", "values": [{"measurement": "MCC at 72 h", "setting": "[2]", "result": "> 100", "unit": "µM"}, {"measurement": "EC50", "setting": "[3]", "result": 44.7, "unit": "µM"}, {"measurement": "EC50", "setting": "[4]", "result": 20, "unit": "µM"}]}
{"smiles": "CCCCCc1ccc(C#Cc2c(-c3ccc(CCCCC)cc3)oc3nc(=O)n([C@H]4C[C@H](OC(C)=O)[C@@H](COC(C)=O)O4)cc23)cc1", "values": [{"measurement": "CC50", "setting": "[1]", "result": "> 100", "unit": "µM"}, {"measurement": "MCC at 72 h", "setting": "[2]", "result": 100, "unit": "µM"}, {"measurement": "EC50", "setting": "[3]", "result": 8.94, "unit": "µM"}, {"measurement": "EC50", "setting": "[4]", "result": 1.5, "unit": "µM"}, {"measurement": "Ratio EC50", "setting": "[6]", "result": 6}, {"measurement": "selectivity ratio", "setting": "[5]", "result": 67}, {"measurement": "selectivity ratio", "setting": "[7]", "result": 11}]}
{"smiles": "CC(=O)OC[C@H]1O[C@@H](n2cc3c(C#CCCO)c(-c4ccc(C)cc4)oc3nc2=O)C[C@@H]1OC(C)=O", "values": [{"measurement": "MCC at 72 h", "setting": "[2]", "result": "> 100", "unit": "µM"}, {"measurement": "EC50", "setting": "[3]", "result": "> 100", "unit": "µM"}, {"measurement": "EC50", "setting": "[4]", "result": 76.5, "unit": "µM"}]}
{"smiles": "CCCCCc1ccc(-c2oc3nc(=O)n([C@H]4C[C@H](OC(C)=O)[C@@H](COC(C)=O)O4)cc3c2C#CCCO)cc1", "values": [{"measurement": "CC50", "setting": "[1]", "result": 2.66, "unit": "µM"}, {"measurement": "MCC at 72 h", "setting": "[2]", "result": 100, "unit": "µM"}, {"measurement": "EC50", "setting": "[3]", "result": 13, "unit": "µM"}, {"measurement": "EC50", "setting": "[4]", "result": 4.02, "unit": "µM"}, {"measurement": "selectivity ratio", "setting": "[5]", "result": "≤ 1"}]}
{"smiles": "CC(=O)OC[C@H]1O[C@@H](n2cc3c(C#CCCN4C(=O)c5ccccc5C4=O)c(-c4ccc(C)cc4)oc3nc2=O)C[C@@H]1OC(C)=O", "values": [{"measurement": "MCC at 72 h", "setting": "[2]", "result": 100, "unit": "µM"}, {"measurement": "EC50", "setting": "[3]", "result": 38.1, "unit": "µM"}, {"measurement": "EC50", "setting": "[4]", "result": 31, "unit": "µM"}]}
{"smiles": "CC(=O)OC[C@H]1O[C@@H](n2cc3c(C#Cc4ccc(C)cc4)c(-c4ccc(C)cc4)oc3nc2=O)C[C@@H]1OC(C)=O", "values": [{"measurement": "CC50", "setting": "[1]", "result": 8.77, "unit": "µM"}, {"measurement": "MCC at 72 h", "setting": "[2]", "result": 60, "unit": "µM"}, {"measurement": "EC50", "setting": "[3]", "result": 10.9, "unit": "µM"}, {"measurement": "EC50", "setting": "[4]", "result": 6.84, "unit": "µM"}, {"measurement": "selectivity ratio", "setting": "[5]", "result": "≤ 1"}]}
{"smiles": "CCCCCc1ccc(-c2oc3nc(=O)n([C@H]4C[C@H](OC(C)=O)[C@@H](COC(C)=O)O4)cc3c2C#CCO)cc1", "values": [{"measurement": "CC50", "setting": "[1]", "result": 3.8, "unit": "µM"}, {"measurement": "MCC at 72 h", "setting": "[2]", "result": 100, "unit": "µM"}, {"measurement": "EC50", "setting": "[3]", "result": 13, "unit": "µM"}, {"measurement": "EC50", "setting": "[4]", "result": 7.56, "unit": "µM"}, {"measurement": "selectivity ratio", "setting": "[5]", "result": "≤ 1"}]}
{"smiles": "CCCCCc1ccc(C#Cc2c(-c3ccc(C)cc3)oc3nc(=O)n([C@H]4C[C@H](OC(C)=O)[C@@H](COC(C)=O)O4)cc23)cc1", "values": [{"measurement": "MCC at 72 h", "setting": "[2]", "result": 20, "unit": "µM"}, {"measurement": "EC50", "setting": "[3]", "result": "> 4", "unit": "µM"}, {"measurement": "EC50", "setting": "[4]", "result": "> 4", "unit": "µM"}]}
{"smiles": "CC(=O)OC[C@H]1O[C@@H](n2cc3c(C#CCO)c(-c4ccc(C)cc4)oc3nc2=O)C[C@@H]1OC(C)=O", "values": [{"measurement": "MCC at 72 h", "setting": "[2]", "result": "> 100", "unit": "µM"}, {"measurement": "EC50", "setting": "[3]", "result": "> 100", "unit": "µM"}, {"measurement": "EC50", "setting": "[4]", "result": 66.9, "unit": "µM"}]}
{"smiles": "CC(=O)OCC#Cc1c(-c2ccc(C)cc2)oc2nc(=O)n([C@H]3C[C@H](OC(C)=O)[C@@H](COC(C)=O)O3)cc12", "values": [{"measurement": "MCC at 72 h", "setting": "[2]", "result": "> 100", "unit": "µM"}, {"measurement": "EC50", "setting": "[3]", "result": 100, "unit": "µM"}, {"measurement": "EC50", "setting": "[4]", "result": "> 100", "unit": "µM"}]}
{"smiles": "CCCCCc1ccc(-c2oc3nc(=O)n([C@H]4C[C@H](OC(C)=O)[C@@H](COC(C)=O)O4)cc3c2C#Cc2ccc(C)cc2)cc1", "values": [{"measurement": "MCC at 72 h", "setting": "[2]", "result": 100, "unit": "µM"}, {"measurement": "EC50", "setting": "[3]", "result": "> 20", "unit": "µM"}, {"measurement": "EC50", "setting": "[4]", "result": 7.61, "unit": "µM"}]}
{"smiles": "Nc1nc2c(ncn2COCCO)c(=O)[nH]1", "note": "[ACYCLOVIR]", "values": [{"measurement": "CC50", "setting": "[1]", "result": "> 300", "unit": "µM"}, {"measurement": "MCC at 72 h", "setting": "[2]", "result": "> 440", "unit": "µM"}]}
{"smiles": "CC(=O)OC[C@H]1O[C@@H](n2cc3c(C#CC4(O)c5ccccc5-c5ccccc54)c(-c4ccc(C)cc4)oc3nc2=O)C[C@@H]1OC(C)=O", "values": [{"measurement": "CC50", "setting": "[1]", "result": 2.36, "unit": "µM"}, {"measurement": "MCC at 72 h", "setting": "[2]", "result": 100, "unit": "µM"}, {"measurement": "EC50", "setting": "[3]", "result": 7.61, "unit": "µM"}, {"measurement": "EC50", "setting": "[4]", "result": 1.3, "unit": "µM"}, {"measurement": "selectivity ratio", "setting": "[5]", "result": "≤ 1"}]}
